≈ marks a conversion by molar mass, not a printed value.
Assays:
[1] = system: Schistosoma mansoni; experiment: WHO-TDR: Schistosomiasis; format: functional; parameters: concentration or dose not given beside the values
Method in brief: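 A diverse library of 10,000 compounds from Life Chemicals, filtered for drug-likeness and reactive groups, was screened against whole larval and/or adult Schistosoma mansoni worms of the Puerto Rican strain. Previously published standard procedures were followed, with a reference drug as positive control. Activity is given as percent inhibition and as IC50.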

[2] = system: Trypanosoma brucei brucei; experiment: WHO-TDR: Human African Trypanosomiasis (HAT); format: functional, organism-based; conditions: Squib-427
Method in brief: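 In this whole-organism screen, the target was the bloodstream form of Trypanosoma brucei, strain Squib 427. A diverse set of 10,000 compounds from Life Chemicals, previously filtered for drug-likeness and reactive groups, was assayed by standard published procedures using reference drugs as positive controls. Each value is an IC50 for antiparasitic potency.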

[3] = system: Trypanosoma cruzi; experiment: WHO-TDR: Chagas disease; format: functional, organism-based, Homo sapiens; conditions: MRC5
Method in brief: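 Whole-organism screen of a 10,000-compound diverse library from Life Chemicals, filtered for drug-likeness and reactive groups, against intracellular amastigotes of Trypanosoma cruzi Tulahuen CL2 beta-galactosidase strain grown in MRC-5SV2 human lung fibroblast host cells. The assay followed previously published standard procedures, with a reference drug as positive control. Antiparasitic potency is reported as IC50.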

[4] = WHO-TDR: Cytotoxicity; format: toxicity, cell-based; conditions: human, MRC5 cells
[5] = system: Onchocerca ochengi; experiment: (§1) WHO-TDR: Onchocerciasis; format: functional; parameters: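 at 12.5 µM on microfilariae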
Method in brief: (§2)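 A diverse library of 10,000 compounds from Life Chemicals, filtered for drug-likeness and reactive groups, was screened against whole microfilariae of Onchocerca ochengi or Onchocerca lienalis. These animal pathogens served as stand-ins for the human parasite. Activity is given as percent inhibition and as IC50.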

[6] = system: Onchocerca ochengi; experiment: as §1; format: functional; parameters: concentration or dose not given beside the values; method in brief: as §2; remark: listed apart in the source
[7] = system: Plasmodium falciparum K1; experiment: WHO-TDR: Malaria; format: functional, organism-based, Homo sapiens; conditions: Erythrocyte
Method in brief: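 Previously published standard procedures, including a reference drug as positive control, were used to screen whole Plasmodium falciparum K1 parasites inside human red blood cells. IC50 is the measure of antiplasmodial potency. The compounds were a 10,000-member diverse Life Chemicals library.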

[8] = system: Leishmania infantum; experiment: WHO-TDR: Leishmaniasis; format: functional, organism-based, Mus musculus; conditions: Macrophage
Method in brief: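 Intracellular amastigotes of Leishmania infantum MHOM/MA(BE)/67, hosted in murine peritoneal macrophages, were exposed to compounds from a 10,000-member diverse library supplied by Life Chemicals. The library had been filtered for drug-likeness and reactive groups. The reported IC50 expresses antiparasitic potency.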

IC50 [2]	IC50 [7]	IC50 [8]	SMILES	% Inhibition [1]	IC50 [3]	IC50 [4]	% Inhibition [5]	% Inhibition [6]
0.47 µg/mL (≈ 1.08 µM)	5.1 µg/mL (≈ 11.7 µM)	> 13.1 µg/mL	CCCc1cc(=O)[nH]c(-n2nc(C)cc2NC(=O)COc2ccc(Cl)cc2Cl)n1	0%	0.395 µg/mL (≈ 0.904 µM)	0.362 µg/mL (≈ 0.83 µM)	75%	0%
0.42 µg/mL (≈ 0.959 µM)	0.644 µg/mL (≈ 1.47 µM)	> 13.1 µg/mL	Cc1cc(NC(=O)C2(c3ccc(Cl)cc3)CCCC2)n(-c2nc3c(c(=O)[nH]2)CCC3)n1	56.7%	0.37 µg/mL (≈ 0.844 µM)	0.338 µg/mL (≈ 0.772 µM)	0%	0%
> 14.7 µg/mL	> 14.7 µg/mL	> 14.7 µg/mL	O=C(CSc1nc(CC(=O)N2CCN(c3ccccc3F)CC2)cs1)Nc1ccc(F)cc1	0%	> 14.7 µg/mL	> 14.7 µg/mL	100%	0%
3.68 µg/mL (≈ 9.6 µM)	> 11.5 µg/mL	> 11.5 µg/mL	CN1CCCc2cc(C(CNC(=O)c3cccs3)N3CCCCC3)ccc21 (stereo unspecified)	0%	10.4 µg/mL (≈ 27.2 µM)	> 11.5 µg/mL	100%	0%
4.14 µg/mL (≈ 9.71 µM)	2.96 µg/mL (≈ 6.93 µM)	> 12.8 µg/mL	O=C(Cn1c(=O)n(Cc2cccnc2)c(=O)c2ncccc21)c1ccc2c(c1)CCCC2	0%	3.81 µg/mL (≈ 8.93 µM)	> 12.8 µg/mL	100%	0%
0.253 µg/mL (≈ 0.865 µM)	1.69 µg/mL (≈ 5.79 µM)	> 8.77 µg/mL	O=C(Cc1cccc2ccccc12)Nc1onc2c1CCC2	0%	0.498 µg/mL (≈ 1.7 µM)	2.87 µg/mL (≈ 9.83 µM)	0%	0%
4.13 µg/mL (≈ 9.49 µM)	> 13 µg/mL	> 13 µg/mL	CSc1nc(NC(C)C)c2cnn(CCNC(=O)COc3ccc(Cl)cc3)c2n1	0%	4.18 µg/mL (≈ 9.62 µM)	> 13 µg/mL	100%	0%
0.334 µg/mL (≈ 1.02 µM)	> 9.81 µg/mL	> 9.81 µg/mL	O=C(COc1ccc(Cl)cc1Cl)Nc1onc2c1CCC2	0%	> 9.81 µg/mL	> 9.81 µg/mL	0%	0%
> 11.4 µg/mL	0.152 µg/mL (≈ 0.4 µM)	3.69 µg/mL (≈ 9.71 µM)	Cc1ccc(N2CCn3c2nnc(C(=O)NCCC2=CCCCC2)c3=O)cc1	0%	> 11.4 µg/mL	> 11.4 µg/mL	0%	0%
0.449 µg/mL (≈ 0.983 µM)	0.137 µg/mL (≈ 0.3 µM)	4.43 µg/mL (≈ 9.71 µM)	Cc1cc(=O)[nH]c(-n2nc(C)cc2NC(=O)c2ccc(S(=O)(=O)N3CCCCC3)cc2)n1	25%	0.418 µg/mL (≈ 0.915 µM)	0.445 µg/mL (≈ 0.975 µM)	0%	0%

Continued, molecule first:

SMILES	IC50 [2]	IC50 [7]	IC50 [8]	% Inhibition [1]	IC50 [3]	IC50 [4]	% Inhibition [5]	% Inhibition [6]
CC(C)S(=O)(=O)Nc1ccc2c(c1)NC(=O)C(C)(C)CO2	6.82 µg/mL (≈ 21.8 µM)	3.66 µg/mL (≈ 11.7 µM)	> 9.37 µg/mL	0%	3.93 µg/mL (≈ 12.6 µM)	> 9.37 µg/mL	100%	0%
O=C(Nc1nnc(-c2ccno2)o1)c1nc2ccccc2s1	> 9.4 µg/mL	6.88 µg/mL (≈ 22 µM)	> 9.4 µg/mL	0%	> 9.4 µg/mL	> 9.4 µg/mL	100%	0%
CSc1nc(NC(C)C)c2cnn(CCNC(=O)C34CC5CC(CC(C5)C3)C4)c2n1	4.07 µg/mL (≈ 9.49 µM)	> 12.9 µg/mL	> 12.9 µg/mL	0%	4.17 µg/mL (≈ 9.73 µM)	> 12.9 µg/mL	100%	0%
Cc1ccc(NC(=O)CN2CCC(C(=O)NCCc3c[nH]c4ccccc34)CC2)c(C)c1	> 13 µg/mL	> 13 µg/mL	> 13 µg/mL	0%	4.92 µg/mL (≈ 11.4 µM)	> 13 µg/mL	100%	0%
O=C(CC1CSc2nccc(=O)n21)Nc1cc(C(F)(F)F)cc(C(F)(F)F)c1 (stereo unspecified)	> 12.7 µg/mL	> 12.7 µg/mL	> 12.7 µg/mL	0%	> 12.7 µg/mL	> 12.7 µg/mL	100%	0%
Cc1cc(F)ccc1S(=O)(=O)Nc1ccc2c(c1)CN(C(=O)c1ccco1)CC2	4.03 µg/mL (≈ 9.71 µM)	6.28 µg/mL (≈ 15.2 µM)	> 12.4 µg/mL	0%	3.44 µg/mL (≈ 8.3 µM)	7.31 µg/mL (≈ 17.6 µM)	100%	0%
Cc1cccc(NC(=O)Cn2cc(S(=O)(=O)c3ccc(F)cc3)c3ccccc32)n1	4.11 µg/mL (≈ 9.71 µM)	> 12.7 µg/mL	> 12.7 µg/mL	0%	4.41 µg/mL (≈ 10.4 µM)	> 12.7 µg/mL	100%	0%
CCc1ccc(S(=O)(=O)Nc2ccc3c(c2)NC(=O)C(C)(C)CO3)s1	3.08 µg/mL (≈ 8.08 µM)	> 11.4 µg/mL	3.69 µg/mL (≈ 9.71 µM)	0%	3.45 µg/mL (≈ 9.08 µM)	> 11.4 µg/mL	100%	60%
CCSc1nnc(-c2ccccc2)c2sc(C)nc12	0.146 µg/mL (≈ 0.508 µM)	1.39 µg/mL (≈ 4.82 µM)	2.79 µg/mL (≈ 9.71 µM)	0%	0.259 µg/mL (≈ 0.901 µM)	4.9 µg/mL (≈ 17 µM)	100%	0%
CCOc1ccccc1NC(=O)Cn1c(=O)n(Cc2cccs2)c(=O)c2ncccc21	4.24 µg/mL (≈ 9.72 µM)	2.95 µg/mL (≈ 6.76 µM)	> 13.1 µg/mL	0%	> 13.1 µg/mL	> 13.1 µg/mL	100%	0%
CCCN1C(=O)CCc2cc(NS(=O)(=O)c3ccc(F)cc3)ccc21	3.56 µg/mL (≈ 9.83 µM)	> 10.9 µg/mL	> 10.9 µg/mL	0%	10.9 µg/mL (≈ 30 µM)	> 10.9 µg/mL	100%	0%
O=C(NCCn1nc(-c2ccco2)ccc1=O)C1c2ccccc2Oc2ccccc21	> 12.4 µg/mL	> 12.4 µg/mL	1.84 µg/mL (≈ 4.46 µM)	0%	> 12.4 µg/mL	> 12.4 µg/mL	0%	0%

Reference: ChEMBL document CHEMBL2093137, “WHO-TDR NTD Screening”
